# Measurements: ChEMBL document CHEMBL4251671, “Microporenic Acids A-G, Biofilm Inhibitors, and Antimicrobial Agents from the Basidiomycete Microporus Species” (J Nat Prod, 2018)
# Calls of active or inactive are those of the source. No cut-off for these calls is given here.
# Tested on: Staphylococcus aureus
# Test: Antibiofilm activity against Staphylococcus aureus DSM 1104 at 16 ug/ml after 24 hrs by crystal violet staining based assay relative to control
# Assay type: functional
# Conditions: DSM 1104, 24 h
# Procedure, shortened: (§1)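 S. aureus set to 0.5 McFarland turbidity and grown with serially diluted compounds in CASO broth with 4% glucose, 24 h, 37 °C. Biofilm stained with crystal violet 15 min, washed three times, dye extracted with dilute acetic acid, absorbance read at 550 nm. Two repeats of three parallel experiments; methanol as negative control.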
row,SMILES,inhibition at 16 µg/mL [%]
1,CC(C)=CCC/C(C)=C/CC/C(C)=C/CC/C(C)=C/CO[C@@H](C(=O)O)[C@H](CC(=O)O)C(=O)O,28

# Tested on: Staphylococcus aureus
# Test: Antibiofilm activity against Staphylococcus aureus DSM 1104 at 37 ug/ml after 24 hrs by crystal violet staining based assay relative to control
# Assay type: functional
# Conditions: DSM 1104, 24 h
# Procedure, shortened: as §1
row,SMILES,inhibition at 37 µg/mL [%]
1,C=C1C(=O)O[C@@H](C)[C@@H]1O,85

# Tested on: Staphylococcus aureus
# Test: Antibiofilm activity against Staphylococcus aureus DSM 1104 at 256 ug/ml after 24 hrs by crystal violet staining based assay relative to control
# Assay type: functional
# Conditions: DSM 1104, 24 h
# Procedure, shortened: as §1
row,SMILES,inhibition at 256 µg/mL [%]
1,COC(=O)C[C@H](C(=O)O)[C@@H](OC/C=C(\C)CC/C=C(\C)CC/C=C(\C)CCC=C(C)C)C(=O)O,86
2,CC(C)=CCC/C(C)=C/CC/C(C)=C/CC/C(C)=C/CO[C@@H](C(=O)O)[C@H](CC(=O)O)C(=O)O,86

# Tested on: Candida albicans
# Test: Antimicrobial activity against Candida albicans DSM 11225 by serial dilution method
# Assay type: functional
# Conditions: not given
row,SMILES,MIC [µg/mL]
1,CC(C)=CCC/C(C)=C/CC/C(C)=C/CC/C(C)=C/CO[C@@H](C(=O)O)[C@H](CC(=O)O)C(=O)O,64

# Tested on: Staphylococcus aureus
# Test: Antibiofilm activity against Staphylococcus aureus DSM 1104 at 64 ug/ml after 24 hrs by crystal violet staining based assay relative to control
# Assay type: functional
# Conditions: DSM 1104, 24 h
# Procedure, shortened: as §1
row,SMILES,inhibition at 64 µg/mL [%]
1,COC(=O)C[C@H](C(=O)O)[C@@H](OC/C=C(\C)CC/C=C(\C)CC/C=C(\C)CCC=C(C)C)C(=O)O,11
2,CC(C)=CCC/C(C)=C/CC/C(C)=C/CC/C(C)=C/CO[C@@H](C(=O)O)[C@H](CC(=O)O)C(=O)O,54

# Tested on: Staphylococcus aureus
# Test: Antibiofilm activity against Staphylococcus aureus DSM 1104 preformed biofilm at 256 ug/ml after 24 hrs by crystal violet staining based assay relative to control
# Assay type: functional
# Conditions: DSM 1104, 24 h
# Procedure, shortened: (§2)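 S. aureus set to 0.5 McFarland turbidity; biofilm preformed 24 h in CASO broth with 4% glucose, then exposed to compounds a further 24 h at 37 °C. Remaining biofilm quantified by crystal violet staining. Triplicate, two repetitions.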
row,SMILES,inhibition at 256 µg/mL [%]
1,CC(C)=CCC/C(C)=C/CC/C(C)=C/CC/C(C)=C/CO[C@@H](C(=O)O)[C@H](CC(=O)O)C(=O)O,49

# Tested on: Bacillus subtilis
# Test: Antimicrobial activity against Bacillus subtilis DSM 10 by serial dilution method
# Assay type: functional
# Conditions: not given
# Procedure, shortened: (§3)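 MIC by serial dilution in microtiter plates, in triplicate. YMG medium for yeasts and filamentous fungi, EBS for bacteria. Starting concentration 300 μg/mL.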
row,SMILES,MIC [µg/mL]
1,COC(=O)C[C@H](C(=O)O)[C@@H](OC/C=C(\C)CC/C=C(\C)CC/C=C(\C)CCC=C(C)C)C(=O)O,300
2,CC(C)=CCC/C(C)=C/CC/C(C)=C/CC/C(C)=C/CO[C@@H](C(=O)O)[C@H](CC(=O)O)C(=O)O,300

# Tested on: Micrococcus luteus
# Test: Antimicrobial activity against Micrococcus luteus DSM 1790 by serial dilution method
# Assay type: functional
# Conditions: not given
# Procedure, shortened: as §3
row,SMILES,MIC [µg/mL]
1,COC(=O)C[C@H](C(=O)O)[C@@H](OC/C=C(\C)CC/C=C(\C)CC/C=C(\C)CCC=C(C)C)C(=O)O,37.5
2,CC(C)=CCC/C(C)=C/CC/C(C)=C/CC/C(C)=C/CO[C@@H](C(=O)O)[C@H](CC(=O)O)C(=O)O,37.5

# Tested on: Staphylococcus aureus
# Test: Antibiofilm activity against Staphylococcus aureus DSM 1104 preformed biofilm after 24 hrs by crystal violet staining based assay
# Assay type: functional, organism-based
# Conditions: not given
# Procedure, shortened: as §2
row,SMILES,Activity
1,C=C1C(=O)O[C@@H](C)[C@@H]1O,inactive

# Tested on: KB 3-1
# Test: Cytotoxicity against human KB 3.1 cells assessed as inhibition of cell growth at 37 ug/ml after 5 days by MTT assay
# Assay type: cell-based
# Conditions: kb 3-1, 120 h
row,SMILES,Activity
1,COC(=O)C[C@H](C(=O)O)[C@@H](OC/C=C(\C)CC/C=C(\C)CC/C=C(\C)CCC=C(C)C)C(=O)O,Non-Toxic

# Tested on: Staphylococcus aureus
# Test: Antimicrobial activity against Staphylococcus aureus DSM 1104 by serial dilution method
# Assay type: functional
# Conditions: not given
row,SMILES,MIC [µg/mL]
1,C=C1C(=O)O[C@@H](C)[C@@H]1O,150
2,COC(=O)C[C@H](C(=O)O)[C@@H](OC/C=C(\C)CC/C=C(\C)CC/C=C(\C)CCC=C(C)C)C(=O)O,> 256
3,CC(C)=CCC/C(C)=C/CC/C(C)=C/CC/C(C)=C/CO[C@@H](C(=O)O)[C@H](CC(=O)O)C(=O)O,> 256

# Tested on: Staphylococcus aureus
# Test: Antimicrobial activity against Staphylococcus aureus DSM 346 by serial dilution method
# Assay type: functional
# Conditions: not given
# Procedure, shortened: as §3
row,SMILES,MIC [µg/mL]
1,COC(=O)C[C@H](C(=O)O)[C@@H](OC/C=C(\C)CC/C=C(\C)CC/C=C(\C)CCC=C(C)C)C(=O)O,300
2,CC(C)=CCC/C(C)=C/CC/C(C)=C/CC/C(C)=C/CO[C@@H](C(=O)O)[C@H](CC(=O)O)C(=O)O,300

# Tested on: Staphylococcus aureus
# Test: Antibiofilm activity against Staphylococcus aureus DSM 1104 at 150 ug/ml after 24 hrs by crystal violet staining based assay relative to control
# Assay type: functional
# Conditions: DSM 1104, 24 h
# Procedure, shortened: as §1
row,SMILES,inhibition at 150 µg/mL [%]
1,C=C1C(=O)O[C@@H](C)[C@@H]1O,99

# Tested on: L929
# Test: Cytotoxicity against mouse L929 cells assessed as inhibition of cell growth at 37 ug/ml after 5 days by MTT assay
# Assay type: cell-based
# Conditions: l929, 120 h
row,SMILES,Activity
1,COC(=O)C[C@H](C(=O)O)[C@@H](OC/C=C(\C)CC/C=C(\C)CC/C=C(\C)CCC=C(C)C)C(=O)O,Non-Toxic
2,CC(C)=CCC/C(C)=C/CC/C(C)=C/CC/C(C)=C/CO[C@@H](C(=O)O)[C@H](CC(=O)O)C(=O)O,Non-Toxic

# Tested on: Staphylococcus aureus
# Test: Antibiofilm activity against Staphylococcus aureus DSM 1104 preformed biofilm at 64 ug/ml after 24 hrs by crystal violet staining based assay relative to control
# Assay type: functional
# Conditions: DSM 1104, 24 h
# Procedure, shortened: as §2
row,SMILES,inhibition at 64 µg/mL [%]
1,CC(C)=CCC/C(C)=C/CC/C(C)=C/CC/C(C)=C/CO[C@@H](C(=O)O)[C@H](CC(=O)O)C(=O)O,1.5

# Tested on: Mucor plumbeus
# Test: Antimicrobial activity against Mucor plumbeus MUCL 49355 by serial dilution method
# Assay type: functional
# Conditions: not given
# Procedure, shortened: as §3
row,SMILES,MIC [µg/mL]
1,COC(=O)C[C@H](C(=O)O)[C@@H](OC/C=C(\C)CC/C=C(\C)CC/C=C(\C)CCC=C(C)C)C(=O)O,150
2,CC(C)=CCC/C(C)=C/CC/C(C)=C/CC/C(C)=C/CO[C@@H](C(=O)O)[C@H](CC(=O)O)C(=O)O,75

# Tested on: Staphylococcus aureus
# Test: Antibiofilm activity against Staphylococcus aureus DSM 1104 at 75 ug/ml after 24 hrs by crystal violet staining based assay relative to control
# Assay type: functional
# Conditions: DSM 1104, 24 h
# Procedure, shortened: as §1
row,SMILES,inhibition at 75 µg/mL [%]
1,C=C1C(=O)O[C@@H](C)[C@@H]1O,92

# Tested on: KB 3-1
# Test: Cytotoxicity against human KB 3.1 cells assessed as inhibition of cell growth after 5 days by MTT assay
# Assay type: cell-based
# Conditions: KB 3-1, 120 h
# Procedure, shortened: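 IC50 determined by the previously described in vitro cytotoxicity method against mouse fibroblast L929 and HeLa-derived KB-3.1 cells. Compounds were tested from a starting concentration of 37 μg/mL.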
row,SMILES,IC50 [µM]
1,CC(C)=CCC/C(C)=C/CC/C(C)=C/CC/C(C)=C/CO[C@@H](C(=O)O)[C@H](CC(=O)O)C(=O)O,6

# Tested on: Escherichia coli
# Conditions: DSM 498
row,SMILES,MIC
1,COC(=O)C[C@H](C(=O)O)[C@@H](OC/C=C(\C)CC/C=C(\C)CC/C=C(\C)CCC=C(C)C)C(=O)O,inactive
2,CC(C)=CCC/C(C)=C/CC/C(C)=C/CC/C(C)=C/CO[C@@H](C(=O)O)[C@H](CC(=O)O)C(=O)O,inactive

# Tested on: Wickerhamomyces anomalus
# Test: Antimicrobial activity against Pichia anomala DSM 6766 by serial dilution method
# Assay type: functional
# Conditions: not given
# Procedure, shortened: as §3
row,SMILES,MIC
1,COC(=O)C[C@H](C(=O)O)[C@@H](OC/C=C(\C)CC/C=C(\C)CC/C=C(\C)CCC=C(C)C)C(=O)O,inactive

# Same assay, conditions: Hansenula anomala
row,SMILES,MIC [µg/mL]
1,CC(C)=CCC/C(C)=C/CC/C(C)=C/CC/C(C)=C/CO[C@@H](C(=O)O)[C@H](CC(=O)O)C(=O)O,150

# Tested on: Staphylococcus aureus
# Test: Antibiofilm activity against Staphylococcus aureus DSM 1104 preformed biofilm at 128 ug/ml after 24 hrs by crystal violet staining based assay relative to control
# Assay type: functional
# Conditions: DSM 1104, 24 h
# Procedure, shortened: as §2
row,SMILES,inhibition at 128 µg/mL [%]
1,CC(C)=CCC/C(C)=C/CC/C(C)=C/CC/C(C)=C/CO[C@@H](C(=O)O)[C@H](CC(=O)O)C(=O)O,37

# Tested on: Candida albicans
# Test: Antibiofilm activity against Candida albicans DSM 11225 preformed biofilm after 24 hrs by MTT assay
# Assay type: functional, organism-based
# Conditions: not given
# Procedure, shortened: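 C. albicans set to 0.5 McFarland turbidity; biofilm preformed 4 h at 37 °C in SB broth, then treated with serially diluted compounds for a further 24 h at 37 °C. Dispersal read by MTT reduction. Triplicate, two repetitions; methanol as negative control.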
row,SMILES,Activity
1,C=C1C(=O)O[C@@H](C)[C@@H]1O,inactive

# Tested on: Staphylococcus aureus
# Test: Antibiofilm activity against Staphylococcus aureus DSM 1104 after 24 hrs by crystal violet staining based assay
# Assay type: functional, organism-based
# Conditions: not given
# Procedure, shortened: as §1
row,SMILES,Activity
1,COC(=O)C[C@H](C(=O)O)[C@@H](OC/C=C(\C)CC/C=C(\C)CC/C=C(\C)CCC=C(C)C)C(=O)O,Dose-dependent effect
2,CC(C)=CCC/C(C)=C/CC/C(C)=C/CC/C(C)=C/CO[C@@H](C(=O)O)[C@H](CC(=O)O)C(=O)O,Dose-dependent effect

# Tested on: Yamadazyma tenuis
# Test: Antimicrobial activity against Candida tenuis MUCL 29982 by serial dilution method
# Assay type: functional
# Conditions: not given
# Procedure, shortened: as §3
row,SMILES,MIC
1,COC(=O)C[C@H](C(=O)O)[C@@H](OC/C=C(\C)CC/C=C(\C)CC/C=C(\C)CCC=C(C)C)C(=O)O,inactive
2,CC(C)=CCC/C(C)=C/CC/C(C)=C/CC/C(C)=C/CO[C@@H](C(=O)O)[C@H](CC(=O)O)C(=O)O,300 µg/mL

# Tested on: Staphylococcus aureus
# Test: Antibiofilm activity against Staphylococcus aureus DSM 1104 at 128 ug/ml after 24 hrs by crystal violet staining based assay relative to control
# Assay type: functional
# Conditions: DSM 1104, 24 h
# Procedure, shortened: as §1
row,SMILES,inhibition at 128 µg/mL [%]
1,COC(=O)C[C@H](C(=O)O)[C@@H](OC/C=C(\C)CC/C=C(\C)CC/C=C(\C)CCC=C(C)C)C(=O)O,38

# Tested on: Candida albicans
# Test: Antibiofilm activity against Candida albicans DSM 11225 preformed biofilm at 16 ug/ml after 24 hrs by MTT assay relative to control
# Assay type: functional
# Conditions: DSM 11225, 24 h
row,SMILES,inhibition at 16 µg/mL [%]
1,CC(C)=CCC/C(C)=C/CC/C(C)=C/CC/C(C)=C/CO[C@@H](C(=O)O)[C@H](CC(=O)O)C(=O)O,72

# Tested on: Candida albicans
# Test: Antibiofilm activity against Candida albicans DSM 11225 preformed biofilm at 8 ug/ml after 24 hrs by MTT assay relative to control
# Assay type: functional
# Conditions: DSM 11225, 24 h
row,SMILES,inhibition at 8 µg/mL [%]
1,CC(C)=CCC/C(C)=C/CC/C(C)=C/CC/C(C)=C/CO[C@@H](C(=O)O)[C@H](CC(=O)O)C(=O)O,52
